According to article PMC5771842 (Nature chemical biology, 2018):
“Also recorded” adds a separate entry of the source.

Tests used:
MC99IIIBΔTat-Rev HIV-1 = assay: HIV cytoprotection assay; format: cell-based; conditions: CEM 1A2 tat/rev++ cells
How it was run: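 CEM 1A2 tat/rev++ cells, which die on HIV infection, grown in RPMI-1640 with 20% FBS, bicarbonate and antibiotic-antimycotic at 37°C, 5% CO2; 12,500 cells/well. Test compound added in DMSO, then HIV-1 MC99IIIBΔTat-Rev; 4-day incubation. MTT added for 1–2 h, formazan dissolved in DMSO, absorbance read at 590 nm. Triplicate per dose; infected, uninfected, media-only and AZT controls. IC50/CC50 estimated by eye.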

[1] = system: CEM 1A2 tat/rev++ T-cells; assay: HIV cytoprotection assay; format: cell-based, human; conditions: CEM 1A2 T cells

## divamide C [Compound 3]
MC99IIIBΔTat-Rev HIV-1
  anti-HIV activity (cytoprotection), in words: essentially inactive; also recorded: neither cytotoxic nor anti-HIV activities; also recorded: lacked any detectable cytoprotection
[1]
  cytotoxicity, in words: neither cytotoxic nor anti-HIV activities
